“And” between values parts separate entries of the source, which are not always exact repeats. Identical values can stand only once. About 1,100 (0.33%) of roughly 330,000 compounds were called active.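 How the source made its calls: active means mean inhibition over replicate wells above about 20% (limit read from the data); inactive means the rest.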 Only a selection was taken, and actives are over-represented in it overall.
What follows are compounds tested against Ubiquitin carboxyl-terminal hydrolase isozyme L5 (Homo sapiens) (UniProt Q9Y5K5) (assay: proteasome-bound UCH37 DUB activity blockers – biochemical, Ub-AMC cleavage, fluorescence, primary screen (AID 588478;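 further: 0% = compound-free wells with enzyme and 100% = wells lacking proteasome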)). Conditions: purified proteasome/UCH37, Ub-AMC cleavage fluorescence; stronger effect = higher value; concentration not given here.
Sequence of Ubiquitin carboxyl-terminal hydrolase isozyme L5 (Homo sapiens) (Q9Y5K5 whole entry, looked up): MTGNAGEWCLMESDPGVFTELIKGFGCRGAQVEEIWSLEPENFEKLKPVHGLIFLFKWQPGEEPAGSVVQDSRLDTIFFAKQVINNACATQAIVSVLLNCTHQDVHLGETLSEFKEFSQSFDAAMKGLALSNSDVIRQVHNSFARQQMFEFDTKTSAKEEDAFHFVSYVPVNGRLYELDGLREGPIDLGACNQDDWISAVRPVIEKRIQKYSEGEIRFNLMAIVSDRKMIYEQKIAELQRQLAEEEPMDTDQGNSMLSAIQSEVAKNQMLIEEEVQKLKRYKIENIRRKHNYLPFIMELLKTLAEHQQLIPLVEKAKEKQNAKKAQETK
Method in brief: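 Material: human UCH37 enzyme supplied as purified proteasome complex. Measure: % inhibition of Ub-AMC cleavage fluorescence. Medium: pH 7.4 Tris-HCl (50 mM) with ovalbumin, ATP-MgCl2, DTT. Times: 30 min preincubation with enzyme, 25 min cleavage at room temperature. Detection: AMC fluorescence intensity at 355/460 nm.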
In the case of `CCCS(=O)(=O)N1CCC(C(=O)NCCCN(C)Cc2ccccc2)CC1`, the inhibition is reported as -3.1% (inactive). `CCOc1cc(C=NNC(=O)C(N)=O)cc(Br)c1O` was tested, and the inhibition was 13.3% (inactive). `CCCn1c(C2CCCN2c2nc(-c3ccc(C)cc3)cs2)nc2cc(Cl)c(N3CCCCC3)cc21` (stereo unspecified) was tested, and the inhibition was 3.86% (inactive). In the case of `CC(C)NC(=O)/C(C#N)=C\c1ccc(N(C)C)c(Br)c1`, the inhibition is reported as 35.8% (active). `Cc1cc(Nc2ccc(C(=O)N3CCCCC3)cc2)c2cccc(C)c2n1` was tested, and the inhibition was 7.53% (inactive). `COc1ccc(OCC(=O)NN=C(C)CC(=O)Nc2ccc(OC)cc2[N+](=O)[O-])cc1` was tested, and the inhibition was 5.56% (inactive). `CON=C(C(=O)N[C@@H]1C(=O)N2C(C(=O)O)=C(COC(C)=O)CS[C@H]12)c1csc(N)n1` was tested, and the inhibition was 2.25% (inactive) and 5.96% (inactive). `CN(C)c1nc(NN=Cc2c[nH]c3ccccc23)nc(N2CCOCC2)n1` was tested, and the inhibition was 5.58% (inactive). With `Nc1nonc1C(=O)NN=Cc1ccc(-c2cccc([N+](=O)[O-])c2)o1` the inhibition was 9.92% (inactive). For `CCN1C(=O)CSC1=NS(=O)(=O)c1ccc(Cl)cc1`, the inhibition was -0.232% (inactive). `CC(=O)N1C(=O)/C(=C2\SC(=S)N(NC(=O)c3ccc(O)cc3)C2=O)c2ccccc21` was tested, and the inhibition was 40.9% (active). In the case of `COCCN1C=C2C(=O)C(C)(OC(=O)C3CCCC3)C(=O)C=C2C=C1c1ccsc1` (stereo unspecified), the inhibition is reported as 46.2% (active). `CCOc1ccc(C=NNC(=O)c2nnn(-c3nonc3N)c2COc2ccc(F)cc2)cc1` was tested, and the inhibition was -139% (inactive). With `O=C(c1ccc(-n2cnnn2)cc1)N1CCN(C(c2ccccc2)c2ccccc2)CC1` the inhibition was 26.6% (active). For `O=c1[nH]c(CSc2ccccc2)nc2c1oc1ccccc12`, the inhibition was 3.26% (inactive). With `O=C(NN=Cc1ccc(-c2ccccc2[N+](=O)[O-])o1)C1COc2cc3ccccc3cc2O1` (stereo unspecified) the inhibition was 7.82% (inactive). For `Cc1ccc(C=NN2CCN(Cc3ccccc3)CC2)o1`, the inhibition was 1.82% (inactive). For `O=C(NC1CCCCC1)c1ccc(-c2ccc(Cl)cc2)o1`, the inhibition was 1.6% (inactive). With `Cc1cc(C)c(COc2ccc(C=Nn3c(C)n[nH]c3=S)cc2)c(C)c1` the inhibition was 2.64% (inactive). For `Cc1cc(=O)oc2c3c(ccc12)OCC3=NN`, the inhibition was -22.9% (inactive). In the case of `CCCn1nc(Oc2nc(NC(C)C)nc(N(C)C)n2)ccc1=O`, the inhibition is reported as 6.24% (inactive). `CCC1SC(C)CC(=NNC(N)=O)C1C` (stereo unspecified) was tested, and the inhibition was 1.74% (inactive). With `Cn1cccc1/C=C1\SC(=S)N(NC(=O)c2ccc(Cl)cc2)C1=O` the inhibition was 1.88% (inactive). For `O=C(N[C@@H](Cc1ccccc1)C(=O)OCc1ccccc1)c1nc[nH]c1C(=O)N[C@@H](Cc1ccccc1)C(=O)OCc1ccccc1`, the inhibition was 31.8% (active). With `Cc1cnc(NC(=O)C2CCCC2)s1` the inhibition was 31% (active). With `COc1cccc(C=NNC(=S)NC2CC3CCC2C3)c1OC` (stereo unspecified) the inhibition was 2.43% (inactive). With `O=c1ccc2c(-c3ccccc3S(=O)(=O)O)c3ccc(O)c(O)c3oc-2c1O` the inhibition was 29% (active). For `COc1ccc(C(C)=NNC(=O)c2ccc(N(C)C)cc2)cc1`, the inhibition was 3.67% (inactive). In the case of `C=CCN1C=C2C(=O)C(C)(OC(=O)CCc3ccccc3)C(=O)C=C2C=C1c1ccc(C#N)cc1` (stereo unspecified), the inhibition is reported as -31% (inactive). With `CCS(=O)(=O)N1CCCC(C(=O)NCc2ccc(C)cc2)C1` (stereo unspecified) the inhibition was 9.8% (inactive). In the case of `CCCCCCCCn1c2c(c(=N)c3c1CCC3)CCCC2`, the inhibition is reported as 25.7% (active). `O=C(CNC(=O)c1cccc(Cl)c1)NN=Cc1cccnc1` was tested, and the inhibition was 3.41% (inactive). With `CCOc1ccccc1C=c1sc2nc(-c3ccco3)nn2c1=O` the inhibition was 3.89% (inactive). For `Cn1cc([N+](=O)[O-])c(C(=O)NN=Cc2ccc([N+](=O)[O-])cc2)n1`, the inhibition was 11.9% (inactive). `CC1(OC(=O)CCc2ccccc2)C(=O)C=C2C=C(c3ccc(C#N)cc3)N(CCc3ccccn3)C=C2C1=O` (stereo unspecified) was tested, and the inhibition was 0.0366% (inactive). In the case of `CC(C)(C)OC(=O)NCCC(=O)NN=Cc1ccc2nccnc2c1`, the inhibition is reported as 3.74% (inactive). For `O=c1[nH]n2c(=O)c3c([nH]c2c1N=Nc1ccccc1)CCC3`, the inhibition was 22.1% (active). For `CON=C(C(=O)N[C@@H]1C(=O)N2C(C(=O)O)=C(COC(N)=O)CS[C@H]12)c1ccco1`, the inhibition was -2.85% (inactive). In the case of `O=C(NC1CCCC1)C(c1ccco1)N(C(=O)c1ccco1)c1ccc(F)cc1` (stereo unspecified), the inhibition is reported as 1.87% (inactive). In the case of `Nc1c(Cl)cc(-c2csc(N3CCCC3c3nc4cc(Cl)c(Cl)cc4n3CCOCCO)n2)cc1Cl` (stereo unspecified), the inhibition is reported as 28% (active). For `CCS(=O)(=O)C1=NSC2=NC(=O)/C(=C\c3cc(C)n(-c4cccc(OC)c4)c3C)C(=N)N21`, the inhibition was -8.8% (inactive). `CCC(=NNC(=O)Cc1ccc(Br)cc1)c1cccs1` was tested, and the inhibition was 0.706% (inactive). `CCC(=O)/C=C1\Sc2ccccc2N1CC` was tested, and the inhibition was 23.7% (active). With `O=C(NC(Cc1c[nH]c2ccccc12)C(=O)NN=Cc1ccc(Br)cc1)c1cccs1` (stereo unspecified) the inhibition was 0.851% (inactive). With `CC(=NNc1ccccc1C(=O)O)c1cccs1` the inhibition was 10.1% (inactive). For `Cc1nnsc1C(=O)NN=Cc1ccccc1`, the inhibition was -1.09% (inactive). In the case of `O=C(O)c1ccc2c(c1)C(=O)N(c1ccc(/C=C/C(=O)c3ccccc3)cc1)C2=O`, the inhibition is reported as 8.59% (inactive). With `O=C(CN1CCN(C(=O)c2ccco2)CC1)Nc1ccc2c(c1)OCO2` the inhibition was 1.43% (inactive). In the case of `COc1nc(N(C)C)nc(N2CC(=O)N(CCNS(=O)(=O)c3ccc(C)cc3)C2=N)n1`, the inhibition is reported as -1.6% (inactive). `Cc1cccc(OCC(=O)NN=C/C=C/c2ccc3c(c2)OCO3)c1C` was tested, and the inhibition was -10.5% (inactive). With `CC(C)(C)c1cc(=O)n2c(nc3ccccc32)[nH]1` the inhibition was -27.1% (inactive). In the case of `Cc1cc(C)n2nc(C(=O)NN=Cc3cccc(Cl)c3)nc2n1`, the inhibition is reported as 4.88% (inactive). For `COc1ccc2ccccc2c1C=NNC(=S)Nc1cc(S(=O)(=O)N2CCOCC2)ccc1N1CCOCC1`, the inhibition was -8.36% (inactive). With `Cc1nn(Cc2ccc(Cl)cc2Cl)c(Cl)c1C=NNC(=O)CNc1cccc(C(F)(F)F)c1` the inhibition was 5.09% (inactive). With `Cc1ccc(NC(=O)ON=Cc2ccc(F)cc2)cc1` the inhibition was 5.21% (inactive). For `CC(CC(=O)Nc1cc(C)ccn1)=NNC(=O)c1cccc(C)c1O`, the inhibition was -6.85% (inactive).

From PubChem BioAssay AID588478 (ICCB-Longwood Screening Facility, Harvard Medical School, 2011)
